These results are taken from ChEMBL document CHEMBL1139485, “Tricyclic pyrazoles. 3. Synthesis, biological evaluation, and molecular modeling of analogues of the cannabinoid antagonist 8-chloro-1-(2',4'-dichlorophenyl)-N-piperidin-1-yl-1,4,5,6-tetrahydrobenzo[6,7]cyclohepta[1,2-c]pyrazole-3-carboxamide” (J Med Chem, 2005).

The source made the active and inactive calls. The calls are words filed in the database; no cut-off is given here. Where only a bound is given, the exact number is not on record here.

In experiment [1] the target is Cannabinoid receptor 2 (Mus musculus, UniProt P47936). Put plainly: Displacement of [3H]CP-55940 from CB2 receptor in CD1 mouse spleen. The format is tissue-based. In short, it runs like this:
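Membranes from male CD-1 mouse brain (minus cerebellum) for CB1 or spleen for CB2, prepared in ice-cold TME buffer (50 mM Tris-HCl, 1 mM EDTA, 3.0 mM MgCl2, pH 7.4). Filtration, scintillation counting. IC50 from sigmoid fit converted to Ki. Triplicate, ≥5 experiments.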
A general note: Loss of bound radioactivity is the signal in a displacement assay; it reports binding, not function.

Experiment [2] deals with Cannabinoid receptor (Mus musculus) (UniProt P47746+P47936). The experiment is described as follows: Selectivity for CB1 receptor over CB2 receptor in CD1 mouse. The format is protein assay.
Experiment [3] concerns the target Cannabinoid receptor 1 (Mus musculus, UniProt P47746). Put plainly: Displacement of [3H]CP-55940 from CB1 receptor in CD1 mouse brain. The format is tissue-based. In short, it runs like this: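 Membranes from male CD-1 mouse brain (minus cerebellum) for CB1 or spleen for CB2, prepared in ice-cold TME buffer (50 mM Tris-HCl, 1 mM EDTA, 3.0 mM MgCl2, pH 7.4). 30–80 μg protein incubated with 0.5–1 nM [3H]CP-55,940, 1 h, 30 °C, with 5 mg/mL fatty-acid-free BSA. Nonspecific binding defined by 1 μM CP-55,940. Filtration, scintillation counting. IC50 from sigmoid fit converted to Ki. Triplicate, ≥5 experiments.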

Experiment [4] has as its system Mus musculus. The experiment is described as follows: Increase in upper gastrointestinal motility in CD1 mouse at 0.5 to 1 mg/kg, ip. The format is functional. The note with it: dose mg/kg 0.5-1; route intraperitoneal. In short, it runs like this: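 Male CD-1 mice (20–35 g), n = 15–20 per group. Compound given ip in saline with 0.1% Tween-80, 30 min before intragastric red carmine marker (6% suspension in 0.5% methylcellulose, 0.3 mL/mouse). Killed 20 min later. Distance travelled by the marker head expressed as % of small-intestine length (pylorus to ileocaecal junction). Group mean ± SEM versus vehicle-treated mice, by ANOVA/Newman–Keuls.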

Experiment [5] relates to Mus musculus. The experiment is described as follows: Effect on upper gastrointestinal motility in CD1 mouse at 0.1 mg/kg, ip. On the set-up: dose 0.1 mg/kg. In kind it is functional, organism-based. In short, it runs like this:
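Male CD-1 mice (20–35 g), n = 15–20 per group. Drug in saline with 0.1% Tween-80 (12.5 mL/kg) given ip 30 min before intragastric red carmine (6 wt %/v in 0.5% methylcellulose, 0.3 mL/mouse). Mice killed 20 min later. Distance reached by the marker head expressed as % of small intestine length (pylorus to ileocaecal junction). Mean ± SEM.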

The subject of experiment [6] is Mus musculus. The experiment is described as follows: Reversal of 0.5 mg/kg WIN-55212-2-induced inhibitory effect on upper gastrointestinal motility in CD1 mouse at 0.1 mg/kg ip. The format is functional, organism-based. In short, it runs like this: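 Male CD-1 mice, n = 15–20 per group. Test drug 0.1 mg/kg ip given 10 min before WIN 55,212-2 (0.5 mg/kg ip), both in saline with 0.1% Tween-80. Intragastric carmine marker 20 min after agonist; mice killed 20 min later. Transit measured as % of small intestine length travelled by marker. ANOVA with Newman–Keuls test.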

Sequence of Cannabinoid receptor 2 (P47936 whole entry): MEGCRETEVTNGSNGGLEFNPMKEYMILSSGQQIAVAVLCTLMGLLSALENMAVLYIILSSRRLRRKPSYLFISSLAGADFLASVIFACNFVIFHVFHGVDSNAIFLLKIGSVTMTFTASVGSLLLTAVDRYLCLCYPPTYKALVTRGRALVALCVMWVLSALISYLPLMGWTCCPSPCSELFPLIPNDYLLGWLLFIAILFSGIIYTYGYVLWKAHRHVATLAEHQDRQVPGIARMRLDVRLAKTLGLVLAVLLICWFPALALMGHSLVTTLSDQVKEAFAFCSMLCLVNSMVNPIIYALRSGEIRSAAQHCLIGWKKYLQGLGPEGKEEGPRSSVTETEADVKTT
Sequence of Cannabinoid receptor 1 (P47746 whole entry): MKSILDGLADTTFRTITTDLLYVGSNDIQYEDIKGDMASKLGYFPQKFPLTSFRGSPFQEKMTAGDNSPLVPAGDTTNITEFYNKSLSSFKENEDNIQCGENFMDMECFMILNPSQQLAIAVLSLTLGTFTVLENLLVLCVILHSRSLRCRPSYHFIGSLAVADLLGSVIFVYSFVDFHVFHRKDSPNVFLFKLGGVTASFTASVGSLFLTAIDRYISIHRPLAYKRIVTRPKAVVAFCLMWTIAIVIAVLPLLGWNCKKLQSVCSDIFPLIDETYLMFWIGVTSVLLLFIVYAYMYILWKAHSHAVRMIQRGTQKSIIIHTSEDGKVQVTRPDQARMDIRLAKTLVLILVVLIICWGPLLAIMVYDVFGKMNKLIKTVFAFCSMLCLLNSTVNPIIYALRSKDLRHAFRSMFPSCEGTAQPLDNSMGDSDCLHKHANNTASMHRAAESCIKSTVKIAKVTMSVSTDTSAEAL
Sequence of Cannabinoid receptor (Mus musculus) (P47746 whole entry, looked up): as the sequence (P47746 whole entry) above
Sequence of Cannabinoid receptor (Mus musculus) (P47936 whole entry, looked up): as the sequence (P47936 whole entry) above

`Cc1ccc2c(c1)CCCc1c(C(=O)NN3CCCCC3)nn(-c3ccc(Cl)cc3Cl)c1-2`: the values for the Ki in experiment [1] and in experiment [3] were 0.46 nM (antagonist) and 0.0052 nM (antagonist), respectively. The Ratio Ki in experiment [2] worked out at 88.5.

As to `O=C(NC1CCCCC1)c1nn(-c2ccc(Cl)cc2Cl)c2c1CCCc1cc(Cl)ccc1-2`, the inhibition constant (Ki) (commonly the equilibrium dissociation constant of an inhibitor or competing ligand from its target) in experiment [1] was 0.65 nM (antagonist); in experiment [3], 0.3 nM (antagonist). Also, the Ratio Ki in experiment [2] turned out to be 2.16.

Consider `O=C(Nc1ccccc1)c1nn(-c2ccc(Cl)cc2Cl)c2c1CCCc1cc(Cl)ccc1-2`, for which the Ki is 1.45 nM (antagonist) in experiment [1] and 4.35 nM (antagonist) in experiment [3]. Moreover, the Ratio Ki in experiment [2] was 0.33.

`O=C(NN1CCCCC1)c1nn(-c2ccc(Cl)cc2Cl)c2c1Cc1cc(Cl)ccc1-2`: the Ki in experiment [1] is 0.34 nM (antagonist); in experiment [3], 2050 nM (antagonist). The Ratio Ki in experiment [2] worked out at 0.000166.

With `O=C(NN1CCCCC1)c1nn(-c2ccc(Cl)cc2Cl)c2c1CCCc1cc(Cl)ccc1-2`, the Ki is 21 nM (antagonist) in experiment [1] and 0.00035 nM (antagonist) in experiment [3]. The Ratio Ki in experiment [2] was 60000.

As to `O=C(NN1CCCCC1)c1nn(-c2ccc(Cl)cc2Cl)c2c1CCCc1ccccc1-2`, the inhibitory constant (Ki) is 18.1 nM (antagonist) in experiment [1] and 168 nM (antagonist) in experiment [3]. For the same compound, the Ratio Ki in experiment [2] was found to be 0.11.

Take `O=C(NN1CCCCC1)c1nn(-c2ccc(Cl)cc2Cl)c2c1CCc1cc(Cl)ccc1-2`: the Ki is listed as 227 nM (antagonist) in experiment [1] and 14.8 nM (antagonist) in experiment [3]. The Ratio Ki in experiment [2] was 15.3.

In the case of `O=C(NN1CCCC1)c1nn(-c2ccc(Cl)cc2Cl)c2c1CCCc1cc(Cl)ccc1-2`, the Ki in experiment [1] is listed as 45 nM (antagonist); in experiment [3], 0.004 nM (antagonist). The Ratio Ki in experiment [2] is 11200.

In the case of `O=C(NN1CCCCC1)c1nn(-c2ccc(Cl)cc2Cl)c2c1CCCc1c(Cl)cccc1-2`, the results for the Ki in experiment [1] and in experiment [3] were 31.6 nM (antagonist) and 9.84 nM (antagonist), respectively. Moreover, the Ratio Ki in experiment [2] worked out at 3.21.

With `O=C(NN1CCCCCC1)c1nn(-c2ccc(Cl)cc2Cl)c2c1CCCc1cc(Cl)ccc1-2`, the Ki in experiment [1] is reported as 2 nM (antagonist); in experiment [3] it was 0.001 nM (antagonist). Besides, the Activity in experiment [4] worked out at 65%. Further, in experiment [2], the Ratio Ki worked out at 2000. For the same compound, the result in experiment [5] was inactive. Further, the result in experiment [6] was Active.

On to `COc1ccc(NC(=O)c2nn(-c3ccc(Cl)cc3Cl)c3c2CCCc2cc(Cl)ccc2-3)cc1`, for which the inhibitory constant (Ki) is reported as 43.3 nM (antagonist) in experiment [1] and 0.013 nM (antagonist) in experiment [3]. For the same compound, the Ratio Ki in experiment [2] amounted to 3300.

In the case of `O=C(NN1CCCCC1)c1nn(-c2ccc(Cl)cc2Cl)c2c1CCCc1ccc(Cl)cc1-2`, the values for the inhibitory constant (Ki) in experiment [1] and in experiment [3] were 26.8 nM (antagonist) and 31.2 nM (antagonist), respectively. The Ratio Ki in experiment [2] amounted to 0.86.

On to `Cc1ccc2c(c1)CCCc1c(C(=O)NN3CCCC3)nn(-c3ccc(Cl)cc3Cl)c1-2`, for which the inhibitory constant (Ki) in experiment [1] is listed as 386 nM (antagonist); in experiment [3] it was 0.11 nM (antagonist). For the same compound, in experiment [2], the Ratio Ki came to 3510.

In the case of `O=C(Nc1ccc(Cl)c(Cl)c1)c1nn(-c2ccc(Cl)cc2Cl)c2c1CCCc1cc(Cl)ccc1-2`, the results for the Ki in experiment [1] and in experiment [3] were over 500 nM and 25.8 nM (antagonist), respectively.

`O=C(NN1CCCCC1)c1nn(-c2ccc(Cl)cc2Cl)c2c1CCCc1cc(Br)ccc1-2`: the inhibition constant Ki in experiment [1] was 37 nM (antagonist); in experiment [3], 0.008 nM (antagonist). Also, the Ratio Ki in experiment [2] was found to be 4620.

Consider `Cc1ccc(NC(=O)c2nn(-c3ccc(Cl)cc3Cl)c3c2CCCc2cc(Cl)ccc2-3)cc1`, for which the inhibition constant (Ki) was 65 nM (antagonist) in experiment [1] and 5.74 nM (antagonist) in experiment [3]. Also, the Ratio Ki in experiment [2] was 11.3.

On to `O=C(Nc1ccc(Cl)cc1)c1nn(-c2ccc(Cl)cc2Cl)c2c1CCCc1cc(Cl)ccc1-2`, for which the inhibition constant Ki in experiment [1] is 79 nM (antagonist); in experiment [3], 2.5 nM (antagonist). Further, in experiment [2], the Ratio Ki was 31.6.
